Source: publication PMC6488424 (European journal of medicinal chemistry, 2019)
One block for each compound: values may come before it.

Tests used:
[1] = test system: CXCR4-positive MDA-MB-231 human breast cancer cells; assay: Matrigel invasion assay induced by CXCR4/CXCL12-mediated interaction; assay type: cell-based; conditions: MDA-MB-231, 22 h, read-out: Inhibition of cell invasion
Summary of the method: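 MDA-MB-231 cells were pre-mixed with test compound (100 nM) and seeded in the upper well of a Matrigel-coated chamber in serum-free medium. The lower well held CXCL12α (200 ng/mL) as chemoattractant. After 22 h in a humidified incubator, non-invading cells were swabbed off, and invading cells on the filter underside were methanol-fixed and H&E-stained. Percent invasion came from counts of stained cells.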

[2] = Carrageenan-induced paw inflammation suppression test; assay type: in vivo; conditions: mouse paw after treatment with IIIm
[3] = test system: MDA-MB-231; assay: Cytotoxicity, cell viability; assay type: cell-based, human; conditions: concentrations as high as 100 μM, 24 h treatment
Summary of the method: (§1)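 Cells were seeded at 3000 cells/well and held 24 h at 37 °C in a CO2 incubator. They were then exposed to the test compound for 24 h at 37 °C. MTT-type tetrazolium reagent (CellTiter 96AQ) was added for a further 2 h, and absorbance was read at 490 nm.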

[4] = test system: SKBR3; assay: Cytotoxicity, cell viability; assay type: cell-based, human; conditions: concentrations as high as 100 μM, 24 h treatment
Summary of the method: as §1

[5] = test system: MCF-10A; assay: Cytotoxicity, cell viability; assay type: cell-based, human; conditions: concentrations as high as 100 μM, 24 h treatment
Summary of the method: as §1

[6] = target: CXCR4 (Homo sapiens, UniProt P61073); assay type: binding; conditions: fold loss of affinity vs RB-108
Sequence of CXCR4 (P61073 whole entry): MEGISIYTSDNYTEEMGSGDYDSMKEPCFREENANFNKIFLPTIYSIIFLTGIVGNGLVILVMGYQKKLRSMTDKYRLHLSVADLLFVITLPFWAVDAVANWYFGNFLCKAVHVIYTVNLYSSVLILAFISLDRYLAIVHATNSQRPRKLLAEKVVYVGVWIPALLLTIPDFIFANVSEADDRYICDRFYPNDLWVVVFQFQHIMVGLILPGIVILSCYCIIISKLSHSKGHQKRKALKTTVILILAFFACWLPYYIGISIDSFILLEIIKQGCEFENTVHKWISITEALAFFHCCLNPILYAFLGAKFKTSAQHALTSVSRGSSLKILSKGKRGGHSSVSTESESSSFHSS

Compound: c1cc(CN2CCCNCCNCCCNCC2)ccc1CN1CCCNCCNCCCNCC1 [AMD3100]
- inhibition at 0.1 µM [1]: 55%

Compound: O=C(NCc1ccc(CNS(=O)(=O)c2ccc3c(c2)CCO3)cc1)c1ccc(F)cc1 [IIIm, 4-Fluoro-N-(4-(((2,3-dihydrobenzofuran)-5-sulfonamido)methyl)benzyl)benzamide]
- Number of inflammatory cells accumulated in the paw tissue (histological analysis, H&E) [2]: markedly decreased
- Inhibition of proliferation (cytotoxicity) [3]: did not inhibit the proliferation
- Inhibition of proliferation (cytotoxicity) [4]: did not inhibit the proliferation
- Inhibition of proliferation (cytotoxicity) [5]: did not inhibit the proliferation

- EC reduced compared with RB-108 [6]: more than 1000 fold
Compound: Cc1ccc(S(=O)(=O)NCc2ccc(CNC(=O)c3ccc(F)cn3)cc2)cc1 [Ia, 5-Fluoro-N-(4-(((4-methylphenyl)sulfonamido)methyl)benzyl)picolinamide]

- EC reduced compared with RB-108 [6]: more than 1000 fold
Compound: Cc1ccc(S(=O)(=O)NCc2ccc(CNC(=O)c3ccc(F)nc3)cc2)cc1 [Ib, 6-Fluoro-N-(4-(((4-methylphenyl)sulfonamido)methyl)benzyl)nicotinamide]
